13 molecules from ChEMBL document CHEMBL2021801, “Thienopyridine ureas as dual inhibitors of the VEGF and Aurora kinase families” (Bioorg Med Chem Lett, 2012) can be followed below.

In general, pIC50 refers to the negative decadic logarithm of the IC50, by convention in mol/L. As a reminder, the bioavailability is dose-corrected exposure relative to a reference, in per cent. Read a high bioavailability as good availability. In general, ED50 refers to the dose that gives a 50% effect, or the effect in half of the subjects. One may read the half-life as the time in which the quantity being followed falls by half. Read a low half-life as fast loss. For orientation: clearance means the volume of plasma or blood freed of the substance per unit of time. Read a high clearance as efficient removal. As usually defined, the AUC is the area under the concentration-time curve, a measure of exposure. High values mean high exposure, low ones low exposure. For orientation: logD means lipophilicity at a set pH, counting ionised and neutral species. By solubility is commonly meant the dissolved amount per volume that the medium holds. A higher solubility goes with much dissolved substance.

Series [1] addresses T1, Aurora kinase B (Homo sapiens, UniProt Q96GD4). In words: Inhibition of Aurora B using 1 mM ATP by HTRF assay. (In general: TR-FRET usually uses a lanthanide donor and a delayed reading to cut background.)
The nature of series [2]: Oral bioavailability in CD1 (ICR) mouse at 10 mg/kg. It counts as ADME, organism-based. Conditions: in vivo.
The test system of series [3] is Mus musculus. In words: In vivo inhibition of KDR in po dosed mouse assessed as estradiol-induced uterine edema. It counts as functional.
Series [4] deals with T2, Cytochrome P450 3A4 (Homo sapiens, UniProt P08684). In words: Inhibition of CYP3A4 up to 10 uM. The series is classed as ADME.
T2 sequence (P08684 whole entry): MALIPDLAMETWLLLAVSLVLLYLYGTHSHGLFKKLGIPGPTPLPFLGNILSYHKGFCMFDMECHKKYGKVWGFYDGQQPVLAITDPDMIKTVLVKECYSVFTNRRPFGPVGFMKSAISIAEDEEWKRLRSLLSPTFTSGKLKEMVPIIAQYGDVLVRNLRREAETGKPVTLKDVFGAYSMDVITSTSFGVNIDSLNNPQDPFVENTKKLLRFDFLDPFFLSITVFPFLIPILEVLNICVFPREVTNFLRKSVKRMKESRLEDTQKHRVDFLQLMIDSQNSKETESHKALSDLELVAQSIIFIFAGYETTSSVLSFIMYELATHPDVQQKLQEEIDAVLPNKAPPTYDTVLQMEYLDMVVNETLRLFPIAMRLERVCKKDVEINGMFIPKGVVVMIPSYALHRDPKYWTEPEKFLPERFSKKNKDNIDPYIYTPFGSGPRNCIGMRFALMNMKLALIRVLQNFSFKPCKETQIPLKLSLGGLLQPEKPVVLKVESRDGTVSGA
Series [5] is described as follows: Half life in CD1 (ICR) mouse at 3 mg/kg, iv. The series is classed as ADME, organism-based. Further details: dose 3 mg/kg, route intravenous. Conditions: in vivo.
A short description of series [6]: Clearance in CD1 (ICR) mouse at 3 mg/kg, iv. It counts as ADME, organism-based. The conditions noted are these: in vivo. Further details: dose 3 mg/kg, route intravenous.
For series [7], the target named is T3, Vascular endothelial growth factor receptor 2 (Homo sapiens, UniProt P35968). In words: Inhibition of KDR using 1 mM ATP by HTRF assay.
T3 sequence (P35968 whole entry): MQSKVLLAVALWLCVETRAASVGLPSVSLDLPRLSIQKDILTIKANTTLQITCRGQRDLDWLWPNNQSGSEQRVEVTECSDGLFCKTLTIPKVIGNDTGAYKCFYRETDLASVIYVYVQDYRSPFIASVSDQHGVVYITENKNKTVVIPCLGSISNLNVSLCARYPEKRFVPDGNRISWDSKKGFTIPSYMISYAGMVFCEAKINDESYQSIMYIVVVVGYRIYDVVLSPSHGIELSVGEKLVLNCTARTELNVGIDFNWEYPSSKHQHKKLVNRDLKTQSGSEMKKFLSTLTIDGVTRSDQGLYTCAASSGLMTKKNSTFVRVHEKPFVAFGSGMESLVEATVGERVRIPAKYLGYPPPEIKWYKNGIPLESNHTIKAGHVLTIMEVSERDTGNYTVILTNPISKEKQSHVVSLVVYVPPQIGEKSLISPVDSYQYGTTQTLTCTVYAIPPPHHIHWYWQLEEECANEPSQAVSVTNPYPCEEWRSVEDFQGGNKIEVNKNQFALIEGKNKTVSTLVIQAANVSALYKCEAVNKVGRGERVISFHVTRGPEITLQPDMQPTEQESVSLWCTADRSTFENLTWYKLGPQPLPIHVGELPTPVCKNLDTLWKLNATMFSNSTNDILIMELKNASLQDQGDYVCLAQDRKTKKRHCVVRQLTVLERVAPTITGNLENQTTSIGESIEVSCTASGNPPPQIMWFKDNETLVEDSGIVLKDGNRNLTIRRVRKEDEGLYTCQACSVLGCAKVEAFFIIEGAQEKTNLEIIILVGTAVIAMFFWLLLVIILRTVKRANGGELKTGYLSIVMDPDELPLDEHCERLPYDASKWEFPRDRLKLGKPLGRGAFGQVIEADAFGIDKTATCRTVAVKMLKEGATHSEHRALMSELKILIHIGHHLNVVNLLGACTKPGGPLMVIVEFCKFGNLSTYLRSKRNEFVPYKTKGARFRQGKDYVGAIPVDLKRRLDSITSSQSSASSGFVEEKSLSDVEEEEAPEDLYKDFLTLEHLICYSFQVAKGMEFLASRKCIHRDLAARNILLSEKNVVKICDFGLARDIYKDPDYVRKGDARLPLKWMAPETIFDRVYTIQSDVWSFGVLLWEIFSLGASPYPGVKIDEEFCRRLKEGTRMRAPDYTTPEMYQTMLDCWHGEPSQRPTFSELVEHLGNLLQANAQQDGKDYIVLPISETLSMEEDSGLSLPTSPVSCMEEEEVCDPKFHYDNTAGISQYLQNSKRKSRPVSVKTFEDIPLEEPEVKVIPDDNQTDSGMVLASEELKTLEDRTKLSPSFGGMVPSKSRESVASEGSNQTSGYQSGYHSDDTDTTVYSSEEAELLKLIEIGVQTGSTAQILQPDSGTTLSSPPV
Series [8] addresses T1, Aurora kinase B. Conditions: NCI-H1229.
Series [9] can be described thus: Volume of distribution in CD1 (ICR) mouse at 3 mg/kg, iv. It counts as ADME, organism-based. Details: dose 3 mg/kg, route intravenous. Conditions: in vivo.
The nature of series [10]: AUC in CD1 (ICR) mouse at 10 mg/kg, po. It counts as ADME, organism-based. Details: dose 10 mg/kg, route oral. Conditions: plasma.
Series [11] deals with Mus musculus. In words: In vivo inhibition of KDR in mouse assessed as estradiol-induced uterine edema up to 30 mg/kg, po. The series is classed as functional, organism-based. Details: dose 30 mg/kg. The method, boiled down:
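Estradiol-induced uterine edema model in mice, a readout of acute in vivo KDR activity. Compound is given orally and ED50 is reported in mg/kg po. Procedure follows the cited reference.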

Series [12] has as its target T3, Vascular endothelial growth factor receptor 2. In words: Inhibition of human KDR phosphorylation expressed in mouse NIH3T3 cells. The series is classed as cell-based.
Series [13] concerns HT-1080. In words: Antitumor activity against human HT1080 cells xenografted in mouse assessed as tumor growth inhibition at 10 mg/kg, po qd. The conditions noted are these: read-out: GI. The series is classed as functional.
The species named for series [14] is Canis familiaris. In words: Cardiotoxicity in dog assessed as QT prolongation time at 117 uM plasma concentration. It counts as toxicity, organism-based, Canis lupus familiaris.
The nature of series [15]: Volume of distribution at steady state in rat. It counts as ADME, organism-based. The conditions noted are these: in vivo, read-out: Vdss.
For series [16], the target named is Voltage-gated inwardly rectifying potassium channel KCNH2 (Homo sapiens, UniProt Q12809). In words: Inhibition of human Erg by patch clamp assay in absence of plasma protein. On the technique in general: The patch-clamp technique gives a direct electrical read-out from membranes.
Voltage-gated inwardly rectifying potassium channel KCNH2, sequence (Q12809 whole entry): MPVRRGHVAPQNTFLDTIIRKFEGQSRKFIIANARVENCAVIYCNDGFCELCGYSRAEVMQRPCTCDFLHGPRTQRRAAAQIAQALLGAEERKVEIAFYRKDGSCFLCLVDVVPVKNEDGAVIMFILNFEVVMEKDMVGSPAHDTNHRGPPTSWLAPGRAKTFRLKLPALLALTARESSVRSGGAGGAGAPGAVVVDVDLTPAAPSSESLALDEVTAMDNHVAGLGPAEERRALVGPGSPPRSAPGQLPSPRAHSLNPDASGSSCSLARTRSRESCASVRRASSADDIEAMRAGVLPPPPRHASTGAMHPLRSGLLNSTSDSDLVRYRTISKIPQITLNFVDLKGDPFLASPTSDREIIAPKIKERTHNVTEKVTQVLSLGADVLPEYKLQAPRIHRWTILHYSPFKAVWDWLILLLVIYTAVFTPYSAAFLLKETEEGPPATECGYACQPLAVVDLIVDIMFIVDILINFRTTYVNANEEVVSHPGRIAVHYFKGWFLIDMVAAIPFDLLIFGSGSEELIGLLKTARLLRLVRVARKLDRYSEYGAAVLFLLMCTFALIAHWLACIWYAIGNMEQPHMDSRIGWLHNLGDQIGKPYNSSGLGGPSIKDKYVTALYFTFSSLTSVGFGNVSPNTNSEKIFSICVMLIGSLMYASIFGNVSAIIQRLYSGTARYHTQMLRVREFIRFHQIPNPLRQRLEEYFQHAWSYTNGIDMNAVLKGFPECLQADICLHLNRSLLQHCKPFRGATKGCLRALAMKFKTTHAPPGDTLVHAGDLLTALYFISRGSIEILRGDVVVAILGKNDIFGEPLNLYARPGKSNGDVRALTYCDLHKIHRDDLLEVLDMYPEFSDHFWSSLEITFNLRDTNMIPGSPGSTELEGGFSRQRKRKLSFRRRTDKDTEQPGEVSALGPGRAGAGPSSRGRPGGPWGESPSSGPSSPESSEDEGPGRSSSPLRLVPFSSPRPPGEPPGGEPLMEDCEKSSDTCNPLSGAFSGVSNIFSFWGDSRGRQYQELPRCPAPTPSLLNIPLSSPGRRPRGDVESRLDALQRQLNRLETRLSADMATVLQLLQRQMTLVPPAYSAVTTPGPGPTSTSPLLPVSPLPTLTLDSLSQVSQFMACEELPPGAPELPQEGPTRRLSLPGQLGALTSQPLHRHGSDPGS
The nature of series [17]: Volume of distribution at steady state in mouse. The series is classed as ADME, organism-based. The conditions noted are these: in vivo, read-out: Vdss.
The nature of series [18]: Protein binding in dog. It counts as ADME, organism-based, Canis lupus familiaris. The conditions noted are these: plasma, read-out: PB.
A short description of series [19]: Protein binding in rat. It counts as ADME, organism-based. Conditions: plasma, read-out: PB.
Series [20] in a line: Volume of distribution at steady state in dog. It counts as ADME, organism-based, Canis lupus familiaris. Conditions: in vivo, read-out: Vdss.
Series [21] in a line: Lipophilicity, log D of the compound at pH 7. It counts as physicochemical. Conditions: buffer.
Series [22] in a line: Aqueous solubility of the compound. The series is classed as physicochemical. Conditions: buffer. The method in brief:
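Aqueous solubility was measured across the physiological pH range.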

Series [23] is described as follows: Half life in mouse. It counts as ADME, organism-based. The conditions noted are these: in vivo.
Series [24] is described as follows: Protein binding in mouse. It counts as ADME, organism-based. The conditions noted are these: plasma, read-out: PB.
The nature of series [25]: Plasma clearance in mouse. The series is classed as ADME, organism-based.
Series [26] in a line: Half life in dog. The series is classed as ADME, organism-based, Canis lupus familiaris. The conditions noted are these: in vivo.
A short description of series [27]: Plasma clearance in dog. It counts as ADME, organism-based, Canis lupus familiaris.
The species entered for series [28] is Canis familiaris. In words: Cardiotoxicity in dog assessed as QT prolongation time at 32.1 uM plasma concentration. It counts as toxicity, organism-based, Canis lupus familiaris.
Series [29] deals with T2, Cytochrome P450 3A4. In words: Inhibition of CYP3A4. It counts as ADME.
A short description of series [30]: Half life in rat. The series is classed as ADME, organism-based. The conditions noted are these: in vivo.
The nature of series [31]: Plasma clearance in rat. It counts as ADME, organism-based.
In series [32] the target is T2, Cytochrome P450 3A4. In words: Inhibition of CYP3A4 preincubated for 15 mins. It counts as ADME.

Each structure is given as a SMILES string. pIC50: −log10 of the molar value. Activity calls are given as the source filed them. The calls are words filed in the database; no cut-off is given here.

T1 sequence (Q96GD4 whole entry): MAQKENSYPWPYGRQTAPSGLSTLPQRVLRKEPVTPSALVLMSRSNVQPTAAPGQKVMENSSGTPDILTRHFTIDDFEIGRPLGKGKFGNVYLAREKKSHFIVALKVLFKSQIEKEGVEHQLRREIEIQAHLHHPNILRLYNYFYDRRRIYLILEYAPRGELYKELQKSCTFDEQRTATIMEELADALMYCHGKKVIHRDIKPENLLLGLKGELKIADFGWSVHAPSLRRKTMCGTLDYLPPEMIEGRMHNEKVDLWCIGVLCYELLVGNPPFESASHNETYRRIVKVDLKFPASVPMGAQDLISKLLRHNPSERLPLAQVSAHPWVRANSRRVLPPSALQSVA

For the molecule `COc1ccc(NC(=O)Nc2ccc(-c3csc4c(-c5cnn(C)c5)cnc(N)c34)cc2)cc1`, the pIC50 in [1] is 6.94; in [7] it was 8.22. In [2], this molecule registered a bioavailability of 44%. Besides, the ED50 in [3] came out at 1.3 mg/kg. Also, the “inhibition (INH)” value in series [4] is given as under 20%. For the same molecule, the half-life in [5] is 78 min. Also, in series [6], the clearance was 15 mL/min/kg. In series [8], the EC15 is 57 nM. This molecule also registered a Vd in series [9] of 1.5 L/kg. In series [10], this molecule gave an AUC of 5220 ng·h/mL.

Molecule `Cc1cccc(NC(=O)Nc2ccc(-c3csc4ccnc(N)c34)cc2)c1` yielded a bioavailability in series [2] of 18%. Besides, the half-life in [5] is 18 min. The same molecule gave a clearance in [6] of 66.7 mL/min/kg. Also, the EC15 in [8] was 4140 nM. In series [9], this molecule showed a Vd of 1.7 L/kg. In [10], this molecule registered an AUC of 450 ng·h/mL. The result in series [11] was inactive.

Consider `CNC(=O)c1cnc(N)c2c(-c3ccc(NC(=O)Nc4cccc(C)c4)cc3)csc12`, for which the figures for the pIC50 in [1] and in series [12] were 7.89 and 9.00, respectively. In [8], this molecule had an EC15 of 46 nM.

As for `Cc1cccc(NC(=O)Nc2ccc(-c3csc4c(-c5cnn(C)c5)cnc(N)c34)cc2)c1`, the bioavailability in [2] worked out at 59%. Moreover, the ED50 in series [3] worked out at 1 mg/kg. The half-life in series [5] was 90 min. The molecule also gave a clearance in series [6] of 18.3 mL/min/kg. The inhibition in vivo at 10 mg/kg in [13] is over 70%. In addition, the EC15 in series [8] was determined as 55 nM. The molecule also displayed a Vd in [9] of 2.3 L/kg. Moreover, the AUC in [10] was 5640 ng·h/mL.

As for `Cc1cccc(NC(=O)Nc2ccc(-c3csc4c(-c5cc[nH]c5)cnc(N)c34)cc2)c1`, the pIC50 was 7.17 in [1], 9.00 in series [12] and 8.40 in series [7]. This molecule also returned an EC15 in series [8] of 389 nM.

For the molecule `CNC(=O)/C=C/c1cnc(N)c2c(-c3ccc(NC(=O)Nc4cccc(C)c4)cc3)csc12`, the pIC50 in [1] was 7.10; in series [12], 7.66; in series [7], 8.22. In series [8], the EC15 stood at 87 nM.

Take `Cc1cccc(NC(=O)Nc2ccc(-c3csc4c(-c5ccsc5)cnc(N)c34)cc2)c1`: the pIC50 was 6.75 in [1], 7.51 in series [12] and 8.05 in series [7]. The molecule further came in with an EC15 in series [8] of over 300 nM.

Take `Cc1cccc(NC(=O)Nc2ccc(-c3csc4c(-c5ccoc5)cnc(N)c34)cc2)c1`: the pIC50 is 7.00 in series [1], 7.85 in series [12] and 8.10 in series [7]. In [8], this molecule returned an EC15 of over 300 nM.

For the molecule `C[C@@H](O)Cn1cc(-c2cnc(N)c3c(-c4ccc(NC(=O)Nc5cccc(F)c5)cc4)csc23)cn1`, the pIC50 in series [1] was 9.00. In series [2], this molecule had a bioavailability of 42%. For the same molecule, the ED50 in [3] amounted to 1.2 mg/kg. In addition, in series [4], the “inhibition (INH)” value is under 20%. The half-life in series [5] is 174 min. For the same molecule, the clearance in [6] was 5 mL/min/kg. In [8], this molecule showed an EC15 of 2 nM. The Vd in series [9] was found to be 1.2 L/kg. In addition, the AUC in [10] is 14600 ng·h/mL.

`Nc1ncc(-c2cnn(CCO)c2)c2scc(-c3ccc(NC(=O)Nc4cccc(F)c4)cc3)c12` [ILORASERTIB]: the Time in series [14] came out at 25 ms; in [28] it was 11 ms. For the same molecule, the Vd in series [15] was found to be 0.4 L/kg; in series [17], 0.4 L/kg; in series [20], 0.4 L/kg; in series [9], 1.7 L/kg. The pIC50 is 6.00 in series [16] and under 4.52 in series [29]. Moreover, in [2], the bioavailability was 47%. In addition, the fraction unbound in series [18], in [19] and in series [24] was under 0.01 in each case. For the same molecule, the ED50 in series [3] is 3.2 mg/kg. Further, the “inhibition (INH)” value in series [4] is under 20%. The molecule also displayed a logD in series [21] of 4.5. Further, the half-life in [5] was 282 min; in series [23], 240 min; in series [26] it was 240 min; in series [30] it was 240 min. The clearance is 5 mL/min/kg in [6], under 5 mL/min/kg in series [25], under 5 mL/min/kg in series [27] and under 5 mL/min/kg in series [31]. This molecule also came in with a solubility in series [22] of under 78 µM. In addition, in [8], the EC15 came out at 12 nM. Moreover, the AUC in [10] stood at 18600 ng·h/mL.

Regarding `Cc1cccc(NC(=O)Nc2ccc(-c3csc4c(-c5cc[nH]n5)cnc(N)c34)cc2)c1`, the pIC50 in series [1] was 7.18; in series [12] it was 8.52; in [7], 8.22. In series [8], the EC15 was found to be 161 nM.

As to `Cn1cc(-c2cnc(N)c3c(-c4ccc(NC(=O)Nc5cccc(F)c5)cc4)csc23)cn1`, the figures for the pIC50 in series [1], in series [32] and in series [29] were 8.05, 5.57 and 5.10, respectively. Moreover, the bioavailability in [2] turned out to be 78%. Also, the ED50 in series [3] came to 0.3 mg/kg. In series [5], this molecule gave a half-life of 216 min. Further, the clearance in series [6] was 3.33 mL/min/kg. In addition, the inhibition in vivo at 10 mg/kg in [13] was over 70%. The molecule also showed an EC15 in series [8] of 6 nM. For the same molecule, the Vd in series [9] was found to be 0.9 L/kg. This molecule also gave an AUC in series [10] of 44000 ng·h/mL.

Molecule `CCCn1cc(-c2cnc(N)c3c(-c4ccc(NC(=O)Nc5cccc(F)c5)cc4)csc23)cn1` gave a pIC50 in series [1] of 7.51. In [2], the bioavailability came to 52%. In addition, the ED50 in series [3] came out at 1.5 mg/kg. The “inhibition (INH)” value in series [4] is recorded as under 20%. Besides, the half-life in series [5] is 48 min. Further, the clearance in [6] is 16.7 mL/min/kg. In [13], the inhibition in vivo at 10 mg/kg is over 70%. The same molecule came in with an EC15 in series [8] of 4 nM. Moreover, the Vd in series [9] was determined as 1.2 L/kg. In series [10], this molecule came in with an AUC of 5260 ng·h/mL.
